Measurements: ChEMBL document CHEMBL3621108, “Discovery, Development, and SAR of Aminothiazoles as LIMK Inhibitors with Cellular Anti-Invasive Properties” (J Med Chem, 2015)

How the values were obtained:
LIM domain kinase 1 [1] = biological target: T1, LIM domain kinase 1 (Homo sapiens, UniProt P53667); experiment: Inhibition of recombinant N-terminal 6His-tagged LIMK1 (unknown origin) expressed in Sf21 cells by HTRF assay using cofilin as a substrate
Target sequence in this assay (P53667 whole entry, the tested form may be a part): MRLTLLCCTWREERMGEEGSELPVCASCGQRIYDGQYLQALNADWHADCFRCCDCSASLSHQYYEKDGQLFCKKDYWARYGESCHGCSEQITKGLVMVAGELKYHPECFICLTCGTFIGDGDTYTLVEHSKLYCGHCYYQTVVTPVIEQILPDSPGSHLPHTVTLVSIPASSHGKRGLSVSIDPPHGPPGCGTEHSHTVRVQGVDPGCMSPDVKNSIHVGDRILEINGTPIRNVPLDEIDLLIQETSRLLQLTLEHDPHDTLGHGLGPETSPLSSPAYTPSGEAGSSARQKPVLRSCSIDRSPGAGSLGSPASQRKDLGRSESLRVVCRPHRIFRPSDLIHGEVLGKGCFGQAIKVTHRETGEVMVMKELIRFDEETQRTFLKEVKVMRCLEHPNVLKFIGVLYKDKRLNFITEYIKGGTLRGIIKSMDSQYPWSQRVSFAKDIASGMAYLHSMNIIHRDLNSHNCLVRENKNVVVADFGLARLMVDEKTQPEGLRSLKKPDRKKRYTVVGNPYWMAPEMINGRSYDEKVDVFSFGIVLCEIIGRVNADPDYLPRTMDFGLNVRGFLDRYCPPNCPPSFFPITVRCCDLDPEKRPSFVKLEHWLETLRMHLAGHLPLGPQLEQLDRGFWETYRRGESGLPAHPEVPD

LIM domain kinase 1 [2] = biological target: T1, LIM domain kinase 1; experiment: Inhibition of LIMK1 in human ZR75-1 cells assessed as inhibition of cofilin phosphorylation after 5 hrs; type: cell-based, ZR-75-1
Summary of the method: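 p-Cofilin biomarker assay in ZR-75-1 cells, imaged and quantified on a Cellomics array scan instrument.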
Target sequence in this assay (P53667 whole entry, the tested form may be a part): as above

[3] = Cytotoxicity against human MDA-MB-231 cells assessed as viable cells at 10 uM; type: cell-based; conditions: read-out: Activity
Summary of the method: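 MTT viability assay; cells exposed to 10 µM inhibitor, read-out as % viable cells.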

MDA-MB-231 = experiment: Antiinvasion activity in human MDA-MB-231-luc cells at 3 uM by matrigel inverse invasion assay; type: functional
Summary of the method: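 MDA MB-231-luc cells plated on underside of transwell filter; invasion into matrigel plug (inverse format) scored by confocal microscopy of plug sections. Inhibition = proportion of cells invading beyond 60 µm versus under 60 µm, relative to control; compound at 3 µM.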

LIM domain kinase 2 [4] = biological target: T2, LIM domain kinase 2 (Homo sapiens, UniProt P53671); experiment: Inhibition of human N-terminal GST-tagged LIMK2
Summary of the method: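 LIMK2 activity measured in a lanthabind-format assay.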
Target sequence in this assay (P53671 whole entry, the tested form may be a part): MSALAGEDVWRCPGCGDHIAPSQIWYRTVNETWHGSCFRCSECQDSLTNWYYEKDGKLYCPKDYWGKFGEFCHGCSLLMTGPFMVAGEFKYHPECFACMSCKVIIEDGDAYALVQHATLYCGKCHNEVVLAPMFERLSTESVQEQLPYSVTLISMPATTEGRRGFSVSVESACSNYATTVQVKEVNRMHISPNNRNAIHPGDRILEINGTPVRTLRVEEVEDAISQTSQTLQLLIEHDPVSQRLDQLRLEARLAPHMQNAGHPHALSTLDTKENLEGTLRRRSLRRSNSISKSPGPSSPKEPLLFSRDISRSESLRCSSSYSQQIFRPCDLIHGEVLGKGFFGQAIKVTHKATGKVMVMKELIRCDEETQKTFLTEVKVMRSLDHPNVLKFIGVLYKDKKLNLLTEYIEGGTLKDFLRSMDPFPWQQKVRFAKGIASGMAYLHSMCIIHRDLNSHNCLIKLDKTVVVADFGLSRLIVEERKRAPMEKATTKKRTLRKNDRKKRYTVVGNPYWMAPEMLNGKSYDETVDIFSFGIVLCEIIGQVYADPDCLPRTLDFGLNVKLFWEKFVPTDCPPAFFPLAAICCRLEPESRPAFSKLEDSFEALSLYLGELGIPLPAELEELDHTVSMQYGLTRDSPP

[5] = Metabolic stability in mouse liver microsome assessed per gram of tissue; type: ADME; conditions: microsomes
Liver microsome = experiment: Metabolic stability in human liver microsome assessed per gram of tissue; type: ADME; conditions: microsomes
[6] = biological target: 5'-AMP-activated protein kinase catalytic subunit alpha-1 (Homo sapiens) (UniProt Q13131); conditions: 10 uM
Chain of 5'-AMP-activated protein kinase catalytic subunit alpha-1 (Homo sapiens) (Q13131 whole entry, looked up): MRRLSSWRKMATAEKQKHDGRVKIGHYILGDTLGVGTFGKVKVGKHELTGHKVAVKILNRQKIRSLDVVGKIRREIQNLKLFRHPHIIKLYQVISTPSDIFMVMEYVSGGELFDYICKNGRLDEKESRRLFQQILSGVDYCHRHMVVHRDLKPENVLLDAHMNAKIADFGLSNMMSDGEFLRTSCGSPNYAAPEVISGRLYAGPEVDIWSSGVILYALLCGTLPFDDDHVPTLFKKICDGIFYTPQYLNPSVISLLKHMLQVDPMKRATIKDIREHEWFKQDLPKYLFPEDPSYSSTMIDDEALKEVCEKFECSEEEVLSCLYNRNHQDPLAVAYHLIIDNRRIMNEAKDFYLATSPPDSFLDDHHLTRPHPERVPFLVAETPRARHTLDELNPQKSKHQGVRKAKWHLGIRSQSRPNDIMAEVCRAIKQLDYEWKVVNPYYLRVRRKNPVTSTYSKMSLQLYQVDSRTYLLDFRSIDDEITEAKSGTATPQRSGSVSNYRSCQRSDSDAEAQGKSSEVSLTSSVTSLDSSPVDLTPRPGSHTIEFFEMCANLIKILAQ

[7] = biological target: 5'-AMP-activated protein kinase catalytic subunit alpha-2 (Homo sapiens) (UniProt P54646); conditions: 10 uM
Chain of 5'-AMP-activated protein kinase catalytic subunit alpha-2 (Homo sapiens) (P54646 whole entry, looked up): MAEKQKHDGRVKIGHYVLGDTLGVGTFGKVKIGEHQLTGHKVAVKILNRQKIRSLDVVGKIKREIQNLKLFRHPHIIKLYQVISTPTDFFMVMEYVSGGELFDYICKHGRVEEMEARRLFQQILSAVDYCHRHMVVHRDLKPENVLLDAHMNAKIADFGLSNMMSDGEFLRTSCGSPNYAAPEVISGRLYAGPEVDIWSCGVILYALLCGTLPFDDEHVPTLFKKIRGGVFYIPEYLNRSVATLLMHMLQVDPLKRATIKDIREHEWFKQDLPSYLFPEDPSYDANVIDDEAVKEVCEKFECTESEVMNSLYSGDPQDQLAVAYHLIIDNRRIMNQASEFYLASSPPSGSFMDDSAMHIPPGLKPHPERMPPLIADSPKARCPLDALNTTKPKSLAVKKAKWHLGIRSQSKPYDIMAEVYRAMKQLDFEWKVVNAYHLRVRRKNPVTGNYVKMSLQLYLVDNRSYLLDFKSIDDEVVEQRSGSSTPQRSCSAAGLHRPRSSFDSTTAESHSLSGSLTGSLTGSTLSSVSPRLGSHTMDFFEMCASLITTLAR

[8] = biological target: Cyclin-dependent kinase 2 (Homo sapiens) (UniProt P24941); conditions: 10 uM
[9] = biological target: Cyclin-dependent kinase 7 (Homo sapiens) (UniProt P50613); conditions: 10 uM
Chain of Cyclin-dependent kinase 7 (Homo sapiens) (P50613 whole entry): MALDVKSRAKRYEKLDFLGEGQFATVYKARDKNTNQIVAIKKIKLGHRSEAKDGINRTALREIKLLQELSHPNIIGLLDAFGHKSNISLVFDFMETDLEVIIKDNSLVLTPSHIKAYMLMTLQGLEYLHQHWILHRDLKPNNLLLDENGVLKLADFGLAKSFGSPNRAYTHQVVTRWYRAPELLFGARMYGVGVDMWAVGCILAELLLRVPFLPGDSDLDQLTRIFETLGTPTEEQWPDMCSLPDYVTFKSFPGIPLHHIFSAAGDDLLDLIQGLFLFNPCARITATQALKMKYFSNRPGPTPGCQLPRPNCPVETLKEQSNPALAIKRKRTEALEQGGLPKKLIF

[10] = biological target: T3, Cyclin-dependent kinase-like 2 (Homo sapiens) (UniProt Q92772); conditions: 10 uM
T3 sequence (whole entry): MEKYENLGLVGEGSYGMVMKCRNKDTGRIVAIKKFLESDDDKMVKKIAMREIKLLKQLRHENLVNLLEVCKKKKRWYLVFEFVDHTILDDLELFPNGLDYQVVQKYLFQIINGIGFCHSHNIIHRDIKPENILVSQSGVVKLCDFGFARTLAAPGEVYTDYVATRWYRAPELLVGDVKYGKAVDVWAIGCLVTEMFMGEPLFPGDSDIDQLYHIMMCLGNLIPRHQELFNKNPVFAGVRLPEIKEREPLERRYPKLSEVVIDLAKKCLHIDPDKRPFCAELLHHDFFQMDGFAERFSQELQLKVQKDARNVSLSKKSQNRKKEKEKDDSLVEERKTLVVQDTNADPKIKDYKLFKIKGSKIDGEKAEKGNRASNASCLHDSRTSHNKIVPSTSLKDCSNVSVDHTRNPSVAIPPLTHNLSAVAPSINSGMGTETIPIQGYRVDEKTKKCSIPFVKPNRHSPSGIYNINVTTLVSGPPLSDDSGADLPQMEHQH

[11] = biological target: T4, Discoidin domain-containing receptor 2 (Homo sapiens) (UniProt Q16832); conditions: 10 uM
T4 sequence (whole entry): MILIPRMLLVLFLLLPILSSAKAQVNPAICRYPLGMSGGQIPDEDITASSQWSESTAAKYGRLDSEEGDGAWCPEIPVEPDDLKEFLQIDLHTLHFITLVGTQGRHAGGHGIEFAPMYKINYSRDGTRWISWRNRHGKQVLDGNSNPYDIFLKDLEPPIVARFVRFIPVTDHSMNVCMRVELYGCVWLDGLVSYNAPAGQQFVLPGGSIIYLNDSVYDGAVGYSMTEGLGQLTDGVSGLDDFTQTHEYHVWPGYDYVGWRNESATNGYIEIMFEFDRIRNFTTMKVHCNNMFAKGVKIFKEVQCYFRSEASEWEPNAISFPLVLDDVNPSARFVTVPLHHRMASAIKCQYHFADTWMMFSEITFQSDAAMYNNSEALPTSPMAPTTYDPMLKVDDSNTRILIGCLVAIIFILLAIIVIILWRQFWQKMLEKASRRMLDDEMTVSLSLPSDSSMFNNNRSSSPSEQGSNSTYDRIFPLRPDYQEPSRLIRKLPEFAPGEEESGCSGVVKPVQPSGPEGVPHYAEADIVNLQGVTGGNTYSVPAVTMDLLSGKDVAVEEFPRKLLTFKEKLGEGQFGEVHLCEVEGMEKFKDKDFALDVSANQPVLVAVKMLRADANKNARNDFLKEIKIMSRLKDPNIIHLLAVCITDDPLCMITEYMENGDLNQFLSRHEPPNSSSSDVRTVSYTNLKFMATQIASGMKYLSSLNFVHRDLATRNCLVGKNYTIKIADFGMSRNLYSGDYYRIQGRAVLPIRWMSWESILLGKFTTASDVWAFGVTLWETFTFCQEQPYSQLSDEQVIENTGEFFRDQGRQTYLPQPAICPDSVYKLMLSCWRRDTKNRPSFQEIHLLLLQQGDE

[12] = biological target: T5, Mitogen-activated protein kinase 15 (Homo sapiens) (UniProt Q8TD08); conditions: 10 uM
T5 sequence (whole entry): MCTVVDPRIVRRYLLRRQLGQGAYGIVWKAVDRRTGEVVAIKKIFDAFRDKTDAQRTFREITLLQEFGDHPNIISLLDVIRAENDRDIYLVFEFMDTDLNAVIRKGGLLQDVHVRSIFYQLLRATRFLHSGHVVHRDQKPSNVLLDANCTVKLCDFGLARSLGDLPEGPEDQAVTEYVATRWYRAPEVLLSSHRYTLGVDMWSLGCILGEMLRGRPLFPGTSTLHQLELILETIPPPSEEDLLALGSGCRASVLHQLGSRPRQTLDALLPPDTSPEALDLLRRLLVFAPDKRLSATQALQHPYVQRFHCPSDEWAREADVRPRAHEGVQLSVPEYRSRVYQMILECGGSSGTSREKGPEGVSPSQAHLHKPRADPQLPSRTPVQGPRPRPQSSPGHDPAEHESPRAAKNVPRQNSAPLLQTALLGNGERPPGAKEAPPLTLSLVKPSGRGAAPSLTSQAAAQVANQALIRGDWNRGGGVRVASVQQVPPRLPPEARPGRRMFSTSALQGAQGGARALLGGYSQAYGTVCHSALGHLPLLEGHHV

[13] = biological target: T6, Serine/threonine-protein kinase MAK (Homo sapiens) (UniProt P20794); conditions: 10 uM
T6 sequence (whole entry): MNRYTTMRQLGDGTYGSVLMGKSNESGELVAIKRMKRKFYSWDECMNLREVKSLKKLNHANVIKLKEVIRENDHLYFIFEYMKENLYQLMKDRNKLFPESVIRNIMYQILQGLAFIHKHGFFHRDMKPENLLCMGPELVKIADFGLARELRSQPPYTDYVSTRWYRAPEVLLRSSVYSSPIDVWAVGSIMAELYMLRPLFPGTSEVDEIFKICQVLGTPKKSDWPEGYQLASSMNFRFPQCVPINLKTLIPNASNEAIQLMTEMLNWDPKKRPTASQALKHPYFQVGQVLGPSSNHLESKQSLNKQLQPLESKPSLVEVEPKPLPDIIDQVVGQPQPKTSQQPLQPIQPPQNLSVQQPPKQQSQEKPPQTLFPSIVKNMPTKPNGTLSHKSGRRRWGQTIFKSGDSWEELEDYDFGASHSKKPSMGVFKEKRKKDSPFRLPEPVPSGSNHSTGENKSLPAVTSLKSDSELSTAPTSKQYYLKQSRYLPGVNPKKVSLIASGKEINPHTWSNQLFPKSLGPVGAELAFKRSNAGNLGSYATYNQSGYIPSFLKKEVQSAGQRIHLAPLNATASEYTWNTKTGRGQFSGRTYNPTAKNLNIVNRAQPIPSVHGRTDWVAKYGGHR

[14] = biological target: Serine/threonine-protein kinase PAK 3 (Homo sapiens) (UniProt O75914); conditions: 10 uM
Chain of Serine/threonine-protein kinase PAK 3 (Homo sapiens) (O75914 whole entry, looked up): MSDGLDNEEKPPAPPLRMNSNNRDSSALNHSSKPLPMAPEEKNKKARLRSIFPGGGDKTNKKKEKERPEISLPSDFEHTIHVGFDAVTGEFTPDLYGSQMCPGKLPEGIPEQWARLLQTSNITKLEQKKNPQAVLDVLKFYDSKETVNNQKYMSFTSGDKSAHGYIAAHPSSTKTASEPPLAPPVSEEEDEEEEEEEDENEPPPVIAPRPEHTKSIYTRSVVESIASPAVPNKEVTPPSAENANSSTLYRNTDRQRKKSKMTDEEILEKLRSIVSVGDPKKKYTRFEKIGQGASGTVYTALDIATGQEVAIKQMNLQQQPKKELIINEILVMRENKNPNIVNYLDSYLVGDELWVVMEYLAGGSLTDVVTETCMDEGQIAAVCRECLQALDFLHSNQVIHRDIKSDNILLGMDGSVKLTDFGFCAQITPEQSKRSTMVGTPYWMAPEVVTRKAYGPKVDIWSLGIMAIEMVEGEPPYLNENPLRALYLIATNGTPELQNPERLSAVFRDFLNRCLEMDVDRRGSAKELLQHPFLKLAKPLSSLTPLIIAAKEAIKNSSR

[15] = biological target: Cyclin-dependent kinase 18 (Homo sapiens) (UniProt Q07002); conditions: 10 uM
Chain of Cyclin-dependent kinase 18 (Homo sapiens) (Q07002 whole entry): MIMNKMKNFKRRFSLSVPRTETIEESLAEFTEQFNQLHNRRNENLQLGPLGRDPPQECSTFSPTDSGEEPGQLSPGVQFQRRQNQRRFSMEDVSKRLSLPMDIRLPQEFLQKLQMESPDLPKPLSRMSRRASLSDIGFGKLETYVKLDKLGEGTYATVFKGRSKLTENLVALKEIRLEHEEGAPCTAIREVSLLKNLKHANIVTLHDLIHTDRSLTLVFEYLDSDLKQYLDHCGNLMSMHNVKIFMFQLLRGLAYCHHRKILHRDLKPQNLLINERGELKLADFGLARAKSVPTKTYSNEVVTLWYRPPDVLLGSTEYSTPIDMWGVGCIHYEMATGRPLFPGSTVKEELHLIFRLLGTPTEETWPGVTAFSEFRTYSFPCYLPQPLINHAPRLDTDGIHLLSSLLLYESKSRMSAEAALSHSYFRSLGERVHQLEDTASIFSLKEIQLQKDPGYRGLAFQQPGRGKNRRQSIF

[16] = biological target: T7, Phosphatidylinositol 5-phosphate 4-kinase type-2 gamma (Homo sapiens) (UniProt Q8TBX8); conditions: 10 uM
T7 sequence (whole entry): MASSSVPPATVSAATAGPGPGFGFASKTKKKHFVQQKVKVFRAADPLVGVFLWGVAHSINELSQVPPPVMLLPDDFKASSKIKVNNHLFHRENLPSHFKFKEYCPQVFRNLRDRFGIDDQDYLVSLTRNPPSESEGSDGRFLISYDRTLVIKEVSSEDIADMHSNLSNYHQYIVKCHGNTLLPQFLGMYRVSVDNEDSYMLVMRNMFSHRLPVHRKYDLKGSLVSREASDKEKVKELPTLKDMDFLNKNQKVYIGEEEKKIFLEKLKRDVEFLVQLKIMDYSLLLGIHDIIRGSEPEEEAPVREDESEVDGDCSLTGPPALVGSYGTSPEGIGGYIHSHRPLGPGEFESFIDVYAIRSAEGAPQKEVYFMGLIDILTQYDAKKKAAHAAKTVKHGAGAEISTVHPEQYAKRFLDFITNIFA

[17] = biological target: Serine/threonine-protein kinase 16 (Homo sapiens) (UniProt O75716); conditions: 10 uM
Chain of Serine/threonine-protein kinase 16 (Homo sapiens) (O75716 whole entry, the tested form may be a part): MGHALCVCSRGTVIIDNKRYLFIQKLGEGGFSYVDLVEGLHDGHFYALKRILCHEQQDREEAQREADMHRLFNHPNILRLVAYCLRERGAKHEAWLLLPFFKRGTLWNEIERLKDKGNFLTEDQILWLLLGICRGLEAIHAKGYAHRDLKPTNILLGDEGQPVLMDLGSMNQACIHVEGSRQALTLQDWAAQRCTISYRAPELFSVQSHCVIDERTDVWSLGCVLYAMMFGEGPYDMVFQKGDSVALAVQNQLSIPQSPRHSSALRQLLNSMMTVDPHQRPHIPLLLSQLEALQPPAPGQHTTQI

LIM domain kinase 1 [18] = biological target: T1, LIM domain kinase 1; conditions: 10 uM
Target sequence in this assay (P53667 whole entry, looked up, the tested form may be a part): as the sequence (P53667 whole entry, the tested form may be a part) above

LIM domain kinase 2 [19] = biological target: T2, LIM domain kinase 2; conditions: 10 uM
Target sequence in this assay (P53671 whole entry, looked up, the tested form may be a part): as the sequence (P53671 whole entry, the tested form may be a part) above

SMILES | IC50 (LIM domain kinase 1 [1]) [nM] | IC50 (LIM domain kinase 1 [2]) [nM] | other results
CCCNc1ncc(-c2ccncc2-c2ccccc2Cl)s1 | 15 | 3800 | 
CCCNc1ncc(-c2ccncc2-c2ccccc2C)s1 | 82 | 11500 | 
CCCN(C)c1ncc(-c2ccncc2-c2ccccc2Cl)s1 | 3100 |  | 
CCNc1ncc(-c2ccncc2-c2ccccc2Cl)s1 | 120 | 14000 | 
CCCNc1ncc(-c2ccncc2-c2cccc(Cl)c2)s1 | 500 |  | 
CC(C)CNc1ncc(-c2ccncc2-c2ccccc2Cl)s1 | 5 | 1500 | viability at 10 µM [3]: 88%; inhibition at 3 µM (MDA-MB-231): 34%
Nc1ncc(-c2ccncc2-c2ccccc2Cl)s1 | 270 | > 30000 | 
CCCNc1ncc(-c2ccncc2-c2ccccc2C(F)(F)F)s1 | 37 | 2200 | 
COc1ccc(-c2cnccc2-c2cnc(NC(=O)C(C)C)s2)c(C(F)(F)F)c1 |  | 2000 | IC50 (LIM domain kinase 2 [4]): 48 nM; Stability [5]: 5.2 mL/min; Stability (Liver microsome): 3.7 mL/min; viability at 10 µM [3]: 106%; inhibition at 3 µM (MDA-MB-231): 52%; inhibition [6]: > 90%; inhibition [7]: > 90%; inhibition [8]: > 90%; inhibition [9]: > 90%; inhibition [10]: > 90%; inhibition [11]: > 90%; inhibition [12]: > 90%; inhibition [13]: > 90%; inhibition [14]: > 90%; inhibition [15]: > 90%; inhibition [16]: > 90%; inhibition [17]: > 90%; inhibition (LIM domain kinase 1 [18]): > 90%; inhibition (LIM domain kinase 2 [19]): > 90%
Clc1ccccc1-c1cnccc1-c1cnc(Nc2ccccc2)s1 | 3 | 600 | 
CCCNc1ncc(-c2ccncc2-c2ccccc2C(C)C)s1 | 3300 |  | 
CC(C)C(=O)Nc1ncc(-c2ccncc2-c2ccccc2Cl)s1 | 3 | 800 | 
Cc1ccc(-c2cnccc2-c2cnc(NC(=O)C(C)C)s2)c(Cl)c1 | 1 |  | IC50 (LIM domain kinase 2 [4]): 3 nM; Stability [5]: 19.4 mL/min; Stability (Liver microsome): 8.3 mL/min; viability at 10 µM [3]: 131%; inhibition at 3 µM (MDA-MB-231): 48%
C[C@H](Nc1ncc(-c2ccncc2-c2ccccc2Cl)s1)c1ccccc1 | 40 | 9200 | 
CCCNc1ncc(-c2ccncc2-c2ccccc2)s1 | 850 |  | 
CCCNc1ncc(-c2ccncc2)s1 | 19000 |  | 
CC(=O)Nc1ncc(-c2ccncc2-c2ccccc2Cl)s1 | 20 | 1400 | 
CCCNc1ncc(-c2ccncc2-c2ccc(Cl)cc2)s1 | 620 |  | 
CCCNc1ncc(-c2ccncc2-c2ccc(OC)cc2C(F)(F)F)s1 | 13 | 2500 | 
CCCNc1ncc(-c2cccnc2-c2ccccc2Cl)s1 | 327 |  | 
C=CCNc1nc(N)c(C(=O)c2ccc3c(c2)OCO3)s1 | 4000 |  | 
CCCNc1ncc(-c2ncccc2-c2ccccc2Cl)s1 | ≥ 30000 |  | 
CCCNc1ncc(-c2cnccc2-c2ccccc2Cl)s1 | 574 |  | 
C[C@@H](Nc1ncc(-c2ccncc2-c2ccccc2Cl)s1)c1ccccc1 | 4 | 2100 | 
